Assay outcomes as filed in PubChem.
GASC1 inh: inhibitors of GASC-1 (KDM4C) histone demethylase, primary screen, biochemical, single concentration HTS | GST-KDM4C 2-372, H3K9me3 peptide, LANCE TR-FRET | inhibition, % at 12.5 µM | 0.15% of 96,000 active | AID 720574, 2013;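 active means mean replicate inhibition above about 25%, with at least 55% of replicates also reaching it, limit read from the data, passing the limit was not always enough; inconclusive means only one of those two conditions met; inactive means neither condition met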
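Material: N-terminal GST-fused human GASC-1 (KDM4C) fragment, residues 2-372. Input: 10 nM enzyme. Incubation: enzyme reaction 30 min, then detection 60 min, both room temperature. Doses: one test concentration per compound. Read-out basis: inhibition from TR-FRET ratio decrease. Detection: LANCE TR-FRET, excitation 340 nm, emissions 618 and 671 nm.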
IDH1 mut inh: inhibitors of IDH1 R132H reductase, primary screen, biochemical, plate reader, single point; AID 624101, 2012; 0.18% of 70,000 active; Isocitrate dehydrogenase [NADP] cytoplasmic (Homo sapiens), O75874; diaphorase/resazurin fluorescence, 60 min; inhibition, % at 10 µM; in the data active means inhibition above about 34%; inconclusive means no clear call, values can overlap the other calls; inactive means below about 11%;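 further: 0% = DMSO and 100% = no enzyme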
Target sequence (O75874 whole entry R132H): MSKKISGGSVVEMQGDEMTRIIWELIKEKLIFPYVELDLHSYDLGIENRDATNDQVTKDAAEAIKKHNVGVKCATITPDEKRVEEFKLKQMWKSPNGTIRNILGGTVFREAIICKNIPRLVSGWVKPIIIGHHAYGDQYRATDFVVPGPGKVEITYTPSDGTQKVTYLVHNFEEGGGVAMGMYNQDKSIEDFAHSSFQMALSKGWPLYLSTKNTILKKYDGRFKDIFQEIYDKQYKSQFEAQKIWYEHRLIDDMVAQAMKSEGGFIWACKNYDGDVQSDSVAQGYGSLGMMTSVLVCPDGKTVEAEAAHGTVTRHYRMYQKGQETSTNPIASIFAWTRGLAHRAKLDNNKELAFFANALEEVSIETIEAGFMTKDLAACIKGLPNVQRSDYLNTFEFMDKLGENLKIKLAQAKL
Pf Dd2 inh: P. falciparum Dd2 growth inhibitors, primary screen, SYBR Green fluorescence, single dose replicates. activity change, % at 10 µM. 72 h; active compounds read low. AID 1159554, 2015. 2.3% of 94,000 active; in the data active means activity change below about -80%; inconclusive means no clear call, values can overlap the other calls
T cruzi growth-1: T. cruzi intracellular proliferation inhibitors, primary screen, cell-based, beta-gal Tulahuen parasites, NIH3T3 host, luminescence; T. cruzi beta-gal in NIH3T3, GalScreen luminescence, 90 h; inhibition, % at 8.34 µM; 5.9% of 77,000 active; AID 624255, 2012;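 active means mean inhibition above about 93%, with at least 55% of replicates each passing it, limit read from the data, passing the limit was not always enough; inconclusive means only one of those two conditions holds; inactive means neither condition holds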
T cruzi growth-2: T. cruzi intracellular proliferation inhibitors, confirmation, cell-based, NIH3T3 host, beta-gal parasite, luminescence, cherry-pick; shares compounds with T cruzi growth-1; 72% of 5,600 active; inhibition, % at 8.35 µM; T. cruzi beta-gal in NIH3T3, GalScreen luminescence, 90 h; AID 651739, 2012;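 active means mean replicate inhibition above about 95% and at least 55% of replicates individually reaching it, limit read from the data; inconclusive means only one of the two criteria is met; inactive means neither criterion is met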
T cruzi growth-3: inhibitors of intracellular T. cruzi replication, confirmation, NIH3T3 host cells, beta-gal parasites, cherry-pick, set 2. shares compounds with T cruzi growth-1. T. cruzi beta-gal in NIH3T3, GalScreen luminescence, 90 h. inhibition, % at 2.09 µM. 21% of 5,600 active. AID 651740, 2012;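 active means mean inhibition above about 95%, with at least 55% of replicates also reaching it, limit read from the data; inconclusive means meets just one of the two conditions; inactive means meets neither condition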;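 further: plate controls were neutral control median for no effect and positive control median for full effect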
3T3 cytotox: cytotoxicity in mouse NIH/3T3 fibroblasts, confirmation, cytotoxicity control for T. cruzi proliferation inhibitor project, cell-based, cherry-pick, single point | cytotoxicity (signal decrease), % at 8.35 µM | 14% of 5,600 active | shares compounds with T cruzi growth-1 | NIH/3T3 viability, CellTiter-Glo ATP luminescence, 90 h;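 active means mean signal decrease across replicates above about 35% based on untreated-well scatter, with enough replicates individually passing, limit read from the data; inconclusive means no rule stated though some were filed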;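 further: 0% = median of neutral control wells and 100% = median of positive control wells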
3T3 cytotox 2: NIH/3T3 fibroblast cytotoxicity, confirmation, cytotoxicity control, cell-based, cherry-pick, single point, set 2 | shares compounds with T cruzi growth-1 | NIH/3T3 viability, CellTiter-Glo ATP luminescence, 90 h | inhibition, % at 24.9 µM | 56% of 5,600 active | AID 651744, 2012;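 active means mean loss of cell viability signal at or above a set limit, and enough replicates individually reaching it; inconclusive means meets only the mean limit or only the replicate share; inactive means meets neither condition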;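 further: 0% = median of neutral control wells and 100% = median of positive control wells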
Active calls of the source: *; ? = inconclusive; . = no result shown. Sampled rows, rich in hits. Any-hit rate of the full collection: about 5.8%.

SMILES	GASC1 inh	IDH1 mut inh	Pf Dd2 inh	T cruzi growth-1	T cruzi growth-2	T cruzi growth-3	3T3 cytotox	3T3 cytotox 2
Cc1ccc(S(=O)(=O)N(C)C[C@@H]2OCCCC[C@H](C)Oc3ccc(NC(=O)NC4CCCCC4)cc3C(=O)N([C@@H](C)CO)C[C@@H]2C)cc1	-1	1	-83*	101*	106*	93	3	1
C[C@@H]1CCCCO[C@H](CN(C)S(=O)(=O)c2cccs2)[C@H](C)CN([C@@H](C)CO)C(=O)c2cc(NC(=O)Nc3ccc(C(F)(F)F)cc3)ccc2O1	-1	.	-74	?	104*	113*	9	4
O=C(CSc1nnc(-c2ccc(Cl)cc2)n1-c1ccc(F)cc1)Nc1ccccc1Cl	.	0	.	.	.	.	.	.
CN1c2ccc(C#Cc3cccnc3)cc2[C@H]2[C@H](CCN2S(=O)(=O)c2ccc(F)cc2)[C@@H]1CO	0	.	-64	103*	98*	89	15	31*
Cc1ccccc1S(=O)(=O)N1CCCCN2[C@H](CO)[C@@H](c3ccc(-c4cccc(F)c4)cc3)[C@H]2C1	-1	.	-40	106*	104*	59	18	76*
C[C@@H]1CN([C@H](C)CO)C(=O)c2cc(NC(=O)CCC(F)(F)F)ccc2O[C@@H](C)CCCCO[C@H]1CN(C)C(=O)Nc1ccc(F)cc1	1	1	-55	-46	.	.	.	.
CC(C)(C)NS(=O)(=O)c1ccc(OCC(=O)Nc2ccc(F)c(Cl)c2)cc1	.	0	.	.	.	.	.	.
COc1ccccc1S(=O)(=O)N(C)C[C@H]1Oc2cc(Br)ccc2S(=O)(=O)N([C@H](C)CO)C[C@H]1C	-1	.	-19	.	.	.	.	.
CC(C)[C@@H]1CC[C@@]2(C)CCC[C@@](C)(O)[C@@H]2[C@H]1OC(=O)/C=C/c1ccccc1	.	0	.	.	.	.	.	.
CC(=O)O[C@@H]1c2c(ccc3ccc(=O)oc23)OC(C)(C)[C@@H]1OC(=O)C=C(C)C	.	0	.	.	.	.	.	.
Cc1noc(C)c1S(=O)(=O)N(C)C[C@@H]1OCCCC[C@@H](C)Oc2ccc(NS(=O)(=O)c3ccc(Cl)cc3)cc2C(=O)N([C@H](C)CO)C[C@H]1C	-3	1	-57	103*	105*	71	19	1
CC1=CC[C@@]2(C)CC[C@@](O)(C(C)C)[C@@H]2[C@@H](O)C1	.	0	.	.	.	.	.	.
C[C@H]1CCCCO[C@@H](CN(C)S(=O)(=O)c2cccs2)[C@@H](C)CN([C@@H](C)CO)C(=O)c2cc(NC(=O)Nc3ccc(C(F)(F)F)cc3)ccc2O1	0	1	-89*	?	96*	110*	-13	7
COc1ccc(NC(=O)Nc2ccc3c(c2)C(=O)N([C@@H](C)CO)C[C@@H](C)[C@H](CN(C)Cc2ccc(Cl)c(Cl)c2)OCCCC[C@@H](C)O3)cc1	-1	2	-70	126*	100*	117*	20	31
O=C(c1ccc(F)cc1)N1C[C@@H]2N[C@H](C1)C2c1ccc(/C=C/c2ccccc2)cc1 (some centres not stated)	-1	.	-27	.	.	.	.	.
C[C@@H]1CN([C@H](C)CO)C(=O)c2cc(NC(=O)CCCCCC(=O)Nc3ccccc3N)ccc2O[C@@H](C)CCCCO[C@@H]1CN(C)S(=O)(=O)c1ccc(Cl)cc1	0	0	-78	79	.	.	.	.
N#Cc1c(NC(=O)c2cc3nc(-c4ccco4)cc(C(F)(F)F)n3n2)sc2c1CCC2	.	0	.	.	.	.	.	.
C[C@@H]1CN([C@@H](C)CO)C(=O)Cc2cc(NC(=O)Nc3cccc4ccccc34)ccc2O[C@H]1CN(C)Cc1ccc(Oc2ccccc2)cc1	-3	0	-47	?	105*	107*	21	21
COc1ccc(C)cc1N(CC(=O)Nc1ccc(Br)c(C)c1)S(C)(=O)=O	.	0	.	.	.	.	.	.
COc1ccc(S(=O)(=O)N(C)C[C@H]2Oc3c(NC(=O)Nc4ccc5c(c4)OCO5)cccc3C(=O)N([C@H](C)CO)C[C@H]2C)cc1	1	1	-14	8	.	.	.	.
O=C1C(=O)N(Cc2ccco2)C(c2ccc(Cl)cc2)C1C(=O)c1cc2ccccc2o1 (configuration not stated)	.	0	.	.	.	.	.	.
CC(C)C#Cc1ccc([C@@H]2[C@@H](CO)N3CCCCN(S(=O)(=O)Cc4ccccc4)C[C@H]23)cc1	0	.	-5	117*	107*	80	23	105*
CN(C)c1ccc2c(c1)[C@H]1C[C@H](CC(=O)NCc3ccc(Oc4ccccc4)cc3)O[C@@H](CO)[C@H]1O2	0	-2	-39	132*	107*	105*	-3	?
CCCC#Cc1ccc([C@H]2[C@@H](C#N)N(C(=O)C3CC3)[C@@H]2CO)cc1	-1	.	-26	?	103*	86	-29	15
C[C@@H]1CCCCO[C@@H](CN(C)S(=O)(=O)c2ccccc2)[C@@H](C)CN([C@@H](C)CO)C(=O)c2cc(NS(=O)(=O)c3ccc(Cl)cc3)ccc2O1	1	.	-34	118*	101*	74	5	18
SMILES	GASC1 inh	IDH1 mut inh	Pf Dd2 inh	T cruzi growth-1	T cruzi growth-2	T cruzi growth-3	3T3 cytotox	3T3 cytotox 2
COc1ccc(NC(=O)CSc2nc(C)cc(C(F)(F)F)n2)c([N+](=O)[O-])c1	.	0	.	.	.	.	.	.
COCC#Cc1cnc2c(c1)C(=O)N([C@H](C)CO)C[C@@H](C)[C@H](CN(C)C(=O)C1CC1)O2	0	.	12	97*	-14	-8	22	12
C[C@H]1CN([C@@H](C)CO)C(=O)c2cccc(NS(C)(=O)=O)c2O[C@@H]1CN(C)S(=O)(=O)c1cccs1	0	0	-11	?	-23	9	15	48*
Cc1ccccc1S(=O)(=O)N1CC[C@@H]2[C@H](CO)Nc3ccc(-c4ccc(C#N)cc4)cc3[C@@H]21	-5	.	-20	?	98*	104*	?	67*
CCC(=O)c1cn(CC(=O)Nc2cccc(C(F)(F)F)c2)c2ccccc12	.	0	.	.	.	.	.	.
CO[C@H]1CN(C)C(=O)c2ccc(NS(=O)(=O)c3cccc(F)c3)cc2OC[C@@H](C)N(Cc2cc(F)ccc2F)C[C@@H]1C	-1	0	-7	.	.	.	.	.
COc1ccc(S(=O)(=O)N(C)C[C@H]2Oc3cc(-c4ccccc4OC)ccc3S(=O)(=O)N([C@H](C)CO)C[C@H]2C)cc1	-3	2	-62	123*	99*	58	21	37*
COc1ccc(C)cc1N(CC(=O)Nc1ccc(I)cc1)S(C)(=O)=O	.	0	.	.	.	.	.	.
